Test results from ChEMBL document CHEMBL1156157, “1,7-Disubstituted oxyindoles are potent and selective EP(3) receptor antagonists” (Bioorg Med Chem Lett, 2010).

Columns and labels:
[1] = molecular target: T1, Prostaglandin E2 receptor EP3 subtype (Homo sapiens, UniProt P43115); experiment: Displacement of [3H]PGE2 from human EP3 receptor in buffer
T1 sequence (P43115 whole entry): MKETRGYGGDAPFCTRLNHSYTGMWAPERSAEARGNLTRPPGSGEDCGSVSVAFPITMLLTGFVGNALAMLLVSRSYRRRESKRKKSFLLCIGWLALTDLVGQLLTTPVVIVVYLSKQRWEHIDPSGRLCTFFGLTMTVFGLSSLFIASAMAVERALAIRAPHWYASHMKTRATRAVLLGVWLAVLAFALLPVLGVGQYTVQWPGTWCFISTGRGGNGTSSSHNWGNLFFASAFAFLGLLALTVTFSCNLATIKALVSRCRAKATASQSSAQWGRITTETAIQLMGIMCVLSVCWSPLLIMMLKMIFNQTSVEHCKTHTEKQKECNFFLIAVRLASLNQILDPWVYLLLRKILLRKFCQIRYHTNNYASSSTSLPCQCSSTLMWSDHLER

[2] = Metabolic stability in human liver microsomes assessed as parent compound remaining after 30 mins; type: ADME, Microsome; conditions: read-out: Stability
Summary of the method: (§1)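 Compounds incubated with liver microsomes from human, rat, mouse, dog or monkey. Read-out is percent parent compound remaining at 30 min of incubation.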

[3] = Metabolic stability in rat liver microsomes assessed as parent compound remaining after 30 mins; type: ADME, Microsome; conditions: read-out: Stability; summary of the method: as §1
[4] = molecular target: T1, Prostaglandin E2 receptor EP3 subtype; experiment: Displacement of [3H]PGE2 from human EP3 receptor in presence of 10% human serum
Rattus norvegicus = organism: Rattus norvegicus; experiment: Antithrombotic activity in rat assessed as platelet aggregation; type: functional
Summary of the method: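 Functional EP3 antagonism measured in a rat platelet aggregation assay. Values reported as EC50 in nM.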

[5] = Metabolic stability in mouse liver microsomes assessed as parent compound remaining after 30 mins; type: ADME, Microsome; conditions: read-out: Stability; summary of the method: as §1
Cytochrome P450 3A4 = Cytochrome P450 3A4 (Homo sapiens, UniProt P08684); experiment: Inhibition of human CYP3A4 using 7-benzyloxy-4-trifluoromethylcoumarin as substrate; type: ADME
Sequence of Cytochrome P450 3A4 (P08684 whole entry): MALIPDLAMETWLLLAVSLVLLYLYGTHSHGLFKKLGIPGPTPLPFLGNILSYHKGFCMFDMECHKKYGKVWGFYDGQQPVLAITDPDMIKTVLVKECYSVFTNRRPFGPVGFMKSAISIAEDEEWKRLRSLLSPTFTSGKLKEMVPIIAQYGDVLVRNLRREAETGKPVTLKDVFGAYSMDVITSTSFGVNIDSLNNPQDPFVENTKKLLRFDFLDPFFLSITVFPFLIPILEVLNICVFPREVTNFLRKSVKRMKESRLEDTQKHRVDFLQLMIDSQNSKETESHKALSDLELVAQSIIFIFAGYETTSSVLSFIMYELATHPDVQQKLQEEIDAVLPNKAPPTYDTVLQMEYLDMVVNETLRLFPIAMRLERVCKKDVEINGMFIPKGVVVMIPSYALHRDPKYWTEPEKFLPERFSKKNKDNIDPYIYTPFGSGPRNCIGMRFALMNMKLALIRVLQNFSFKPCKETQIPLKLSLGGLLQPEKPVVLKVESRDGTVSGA
Summary of the method: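 Inhibition of human CYP3A4 with 7-benzyloxy-4-trifluoromethylcoumarin (BFC) as substrate. Values given as IC50.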

Row | Compound | IC50 [1] [nM] | remaining at 0.5 h [2] [%] | remaining at 0.5 h [3] [%] | IC50 [4] [nM] | EC50 (Rattus norvegicus) [nM] | remaining at 0.5 h [5] [%] | IC50 (Rattus norvegicus) [nM] | inhibition (INH) (Cytochrome P450 3A4)
1 | O=C(/C=C/c1cccc2c1N(Cc1ccc3ccccc3c1)C(=O)C2)NS(=O)(=O)c1cccs1 | 23.6 |  |  |  |  |  |  | 
2 | O=C(/C=C/c1cccc2c1N(Cc1ccc3ccccc3c1)C(=O)C2)NS(=O)(=O)c1cc(F)c(F)cc1F | 0.3 | 73.9 | 62.5 | 10.2 | 1090 |  |  | 
3 | O=C(/C=C/c1cccc2c1N(Cc1ccc3ccccc3c1)C(=O)C2)NS(=O)(=O)c1ccc(F)c(F)c1 | 0.4 | 65.9 | 43 | 6.9 | 246 | 13.2 |  | 
4 | O=C(/C=C/c1cccc2c1N(Cc1ccc3ccccc3c1)C(=O)C2)NS(=O)(=O)c1ccc(Cl)c(Cl)c1 | 0.5 | 66.5 | 46 | 5.2 |  | 15.7 |  | 
5 | O=C(/C=C/c1cccc2c1N(Cc1ccc3ccccc3c1)C(=O)C2)NS(=O)(=O)c1cccc(Cl)c1 | 0.6 | 56.8 | 29.8 | 8.1 | 405 | 7.8 |  | 
6 | O=C(/C=C/c1cccc2c1N(Cc1ccc(F)c(F)c1)C(=O)C2)NS(=O)(=O)c1ccc(F)c(F)c1 | 0.9 |  |  | 47.8 |  |  |  | 
7 | O=C(/C=C/c1cccc2c1N(Cc1ccc(F)c(F)c1)C(=O)C2)NS(=O)(=O)c1cccc(Cl)c1 | 0.4 |  |  | 35.5 |  |  |  | 
8 | O=C(/C=C/c1cccc2c1N(Cc1ccc3ccccc3c1)C(=O)C2(CO)CO)NS(=O)(=O)c1ccc(F)c(F)c1 | 11.6 |  |  | 187 |  |  |  | 
9 | CC1C(=O)N(Cc2ccc3ccccc3c2)c2c(/C=C/C(=O)NS(=O)(=O)c3cccc(Cl)c3)cccc21 (stereo unspecified) | 0.4 | 24.8 | 13.1 | 2.8 |  | 5.63 |  | 
10 | O=C(/C=C/c1cccc2c1N(Cc1ccc3ccccc3c1)C(=O)C2(CO)CO)NS(=O)(=O)c1cc(Cl)c(Cl)s1 | 2.3 |  |  | 243 |  |  |  | 
11 | O=C(/C=C/c1cccc2c1N(Cc1ccc3ccccc3c1)C(=O)C2=O)NS(=O)(=O)c1cccs1 | 13.7 |  |  | 260 |  |  |  | 
12 | O=C(/C=C/c1cccc2c1N(Cc1ccc(Cl)cc1Cl)C(=O)C2)NS(=O)(=O)c1cc(F)c(F)cc1F | 0.2 | 61.6 | 50.6 | 4.4 | 361 | 70.1 |  | 
13 | O=C(/C=C/c1cccc2c1N(Cc1ccc3ccccc3c1)C(=O)C2=O)NS(=O)(=O)c1cc(Cl)c(Cl)s1 | 12.3 |  |  | 15 |  |  |  | 
14 | O=C(/C=C/c1cccc2c1N(Cc1ccc3ccccc3c1)C(=O)C2=O)NS(=O)(=O)c1ccc(F)cc1 | 1.6 |  |  | 33.9 |  |  |  | 
15 | CC1C(=O)N(Cc2ccc3ccccc3c2)c2c(/C=C/C(=O)NS(=O)(=O)c3ccc(F)c(F)c3)cccc21 (stereo unspecified) | 0.6 |  |  | 20 |  |  |  | 
16 | CC1C(=O)N(Cc2ccc3ccccc3c2)c2c(/C=C/C(=O)NS(=O)(=O)c3cc(F)c(F)cc3F)cccc21 (stereo unspecified) | 0.3 | 13.7 | 17.6 | 5.4 | 19 | 5.1 |  | 
17 | O=C(/C=C/c1cccc2c1N(Cc1ccc3ccccc3c1)C(=O)C2(F)F)NS(=O)(=O)c1ccc(F)cc1 | 2.7 |  |  | 27.2 |  |  | > 800 | Active
18 | O=C(/C=C/c1cccc2c1N(Cc1ccc3ccccc3c1)C(=O)C2(F)F)NS(=O)(=O)c1ccc(Cl)cc1 | 5.5 |  |  | 125 |  |  | > 800 | Active
19 | O=C(/C=C/c1cccc2c1N(Cc1ccc(F)c(F)c1)C(=O)C2)NS(=O)(=O)c1cc(F)c(F)cc1F | 0.7 |  |  | 42 |  |  |  | 
20 | O=C(/C=C/c1cccc2c1N(Cc1ccc3ccccc3c1)C(=O)C21OCCO1)NS(=O)(=O)c1cc(Cl)c(Cl)s1 | 7.9 |  |  | 82.4 |  |  |  | 
21 | O=C(/C=C/c1cccc2c1N(Cc1ccc(Cl)cc1Cl)C(=O)C2(F)F)NS(=O)(=O)c1ccc(Cl)cc1 | 1.1 |  |  | 251 |  |  | > 800 | Active
22 | O=C(/C=C/c1cccc2c1N(Cc1ccc(F)c(F)c1)C(=O)C2(F)F)NS(=O)(=O)c1ccc(F)c(F)c1 | 1.3 |  |  | 251 |  |  | > 800 | Active
23 | O=C(/C=C/c1cccc2c1N(Cc1ccc(F)c(F)c1)C(=O)C2(F)F)NS(=O)(=O)c1ccc(Cl)c(Cl)c1 | 1.3 |  |  |  |  |  | > 800 | Active
24 | O=C(/C=C/c1cccc2c1N(Cc1ccc(F)c(F)c1)C(=O)C2(F)F)NS(=O)(=O)c1cccc(Cl)c1 | 5 |  |  | 416 |  |  | > 800 | Active
25 | O=C(/C=C/c1cccc2c1N(Cc1ccc(F)c(F)c1)C(=O)C2)NS(=O)(=O)c1ccc(Cl)c(Cl)c1 | 0.3 |  |  | 55.4 |  |  |  | 
26 | O=C(/C=C/c1cccc2c1N(Cc1ccc(F)c(F)c1)C(=O)C2(F)F)NS(=O)(=O)c1cc(F)c(F)cc1F | 16.5 |  |  | 721 |  |  | > 800 | Active
27 | O=C(/C=C/c1cccc2c1N(Cc1ccc3ccccc3c1)C(=O)C2=O)NS(=O)(=O)c1ccc(Cl)c(Cl)c1 | 1 |  |  | 12.7 |  |  |  | 
28 | O=C(/C=C/c1cccc2c1N(Cc1ccc(Cl)cc1Cl)C(=O)C2(F)F)NS(=O)(=O)c1ccc(F)cc1 | 0.2 |  |  | 64.7 |  |  | > 800 | Active
29 | O=C(/C=C/c1cccc2c1N(Cc1ccc3ccccc3c1)C(=O)C2=O)NS(=O)(=O)c1cc(F)c(F)cc1F | 0.6 |  |  | 17.4 |  |  |  | 
30 | CC1C(=O)N(Cc2ccc(F)c(F)c2)c2c(/C=C/C(=O)NS(=O)(=O)c3cc(F)c(F)cc3F)cccc21 (stereo unspecified) | 1.4 |  |  | 10.7 |  |  |  | 

Results, then the compound that gave them:

Row | IC50 [1] [nM] | remaining at 0.5 h [2] [%] | remaining at 0.5 h [3] [%] | IC50 [4] [nM] | EC50 (Rattus norvegicus) [nM] | remaining at 0.5 h [5] [%] | IC50 (Rattus norvegicus) [nM] | inhibition (INH) (Cytochrome P450 3A4) | Compound
31 | 0.5 | 49.5 | 23.6 | 6.8 |  | 7.26 |  |  | CC1C(=O)N(Cc2ccc(Cl)cc2Cl)c2c(/C=C/C(=O)NS(=O)(=O)c3cccc(Cl)c3)cccc21 (stereo unspecified)
32 | 0.6 | 36.4 | 10.3 | 4.1 |  | 5.83 |  |  | CC1C(=O)N(Cc2ccc3ccccc3c2)c2c(/C=C/C(=O)NS(=O)(=O)c3ccc(Cl)c(Cl)c3)cccc21 (stereo unspecified)
33 | 6.5 |  |  | 136 |  |  |  |  | O=C(/C=C/c1cccc2c1N(Cc1ccc(Cl)cc1Cl)C(=O)C2=O)NS(=O)(=O)c1cc(Cl)c(Cl)s1
34 | 0.5 | 48.4 | 22.4 | 4.3 |  | 4.85 |  |  | CC1C(=O)N(Cc2ccc(Cl)cc2Cl)c2c(/C=C/C(=O)NS(=O)(=O)c3cc(F)c(F)cc3F)cccc21 (stereo unspecified)
35 | 2.4 |  |  | 660 |  |  |  |  | CC1C(=O)N(Cc2ccc(Cl)cc2Cl)c2c(/C=C/C(=O)NS(=O)(=O)c3cccs3)cccc21 (stereo unspecified)
36 | 3.4 |  |  | 23.9 | 47 |  |  |  | CC1C(=O)N(Cc2ccc(Cl)cc2Cl)c2c(/C=C/C(=O)NS(=O)(=O)c3cc(Cl)c(Cl)s3)cccc21 (stereo unspecified)
37 | 0.7 | 54.3 | 23.5 | 3.3 | 137 | 39.1 |  |  | O=C(/C=C/c1cccc2c1N(Cc1ccc(Cl)cc1Cl)C(=O)C2)NS(=O)(=O)c1ccc(F)c(F)c1
38 | 4 |  |  | 39 |  |  |  |  | CC1C(=O)N(Cc2ccc(F)c(F)c2)c2c(/C=C/C(=O)NS(=O)(=O)c3cccc(Cl)c3)cccc21 (stereo unspecified)
39 | 0.9 |  |  | 9.8 |  |  |  |  | CC1C(=O)N(Cc2ccc(Cl)cc2Cl)c2c(/C=C/C(=O)NS(=O)(=O)c3ccc(Cl)c(Cl)c3)cccc21 (stereo unspecified)
40 | 0.4 |  |  | 55.4 |  |  |  |  | O=C(/C=C/c1cccc2c1N(Cc1ccc(F)c(F)c1)C(=O)C2)NS(=O)(=O)c1cc(Cl)c(Cl)s1
41 | 0.4 | 64.7 | 62.1 | 3.3 |  | 16 |  |  | CC1C(=O)N(Cc2ccc(Cl)cc2Cl)c2c(/C=C/C(=O)NS(=O)(=O)c3ccc(F)c(F)c3)cccc21 (stereo unspecified)
42 | 0.5 | 50.4 | 21 | 9.4 | 290 | 33.9 |  |  | O=C(/C=C/c1cccc2c1N(Cc1ccc(Cl)cc1Cl)C(=O)C2)NS(=O)(=O)c1cccc(Cl)c1
43 | 7.2 |  |  | 980 |  |  | > 800 | Active | O=C(/C=C/c1cccc2c1N(Cc1ccc(F)c(F)c1)C(=O)C2(F)F)NS(=O)(=O)c1cc(Cl)c(Cl)s1
44 | 0.9 |  |  | 95.8 |  |  |  |  | CC1C(=O)N(Cc2ccc(F)c(F)c2)c2c(/C=C/C(=O)NS(=O)(=O)c3ccc(Cl)c(Cl)c3)cccc21 (stereo unspecified)
45 | 1.2 | 53.3 | 26.8 | 3.3 | 316 | 56.1 |  |  | O=C(/C=C/c1cccc2c1N(Cc1ccc(Cl)cc1Cl)C(=O)C2)NS(=O)(=O)c1ccc(Cl)c(Cl)c1
